# Reference: ChEMBL document CHEMBL1156310, “Stepwise synthesis of oligonucleotide-peptide conjugates containing guanidinium and lipophilic groups in their 3'-termini” (Bioorg Med Chem Lett, 2010)
# Legend:
# SH-SY5Y [1] = experiment: Antisense activity in human SH-SY5Y cells assessed as inhibition of luciferase gene expression at 60 nM after 22 hrs by luminometry in the presence of lipofectamine 2000; type: functional
# In short: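 SH-SY5Y cells cotransfected via Lipofectamine 2000 with Renilla (target) and firefly (internal control) luciferase plasmids plus phosphorothioate ASO derivatives at 60 nM, targeting Renilla mRNA site 21-38; scrambled sequences as controls. Read-out: Renilla luciferase inhibition normalized to firefly.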
# SH-SY5Y [2] = experiment: Cellular uptake in human SH-SY5Y cells at 300 nM after 22 hrs by dual leucifearse reporter assay; type: ADME, cell-based; conditions: 0.3 µM
# In short: (§1)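 Dual-luciferase plasmids (Renilla target, firefly internal control) transfected into SH-SY5Y; after 3 h, medium replaced with fresh medium containing ASO-peptide conjugates (150, 200, 300 nM) without Lipofectamine 2000. Luciferase activities measured 22 h after transfection; knockdown expressed as inhibition of Renilla expression. Phosphorothioate ASO targets Renilla mRNA 21-38 site.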
# SH-SY5Y [3] = experiment: Antisense activity in human SH-SY5Y cells assessed as inhibition of luciferase gene expression at 300 nM after 22 hrs by luminometry; type: functional; parameters: scale not given: the % may be the effect or the level left; in short: as §1
Drug uptake (SH-SY5Y [2]),Structure (SMILES),inhibition at 0.06 µM (SH-SY5Y [1]),Activity (SH-SY5Y [3])
21%,Cc1cn([C@H]2C[C@H](OP(O)(=S)OC[C@H]3O[C@@H](n4cc(C)c(=O)[nH]c4=O)C[C@@H]3OP(O)(=S)OC[C@H]3O[C@@H](n4cnc5c(=O)[nH]c(N)nc54)[C@H](O)[C@@H]3OP(O)(=S)OC[C@H]3O[C@@H](n4cc(C)c(=O)[nH]c4=O)C[C@@H]3OP(O)(=S)OC[C@H]3O[C@@H](n4cc(C)c(=O)[nH]c4=O)C[C@@H]3OP(O)(=S)OC[C@H]3O[C@@H](n4cc(C)c(=O)[nH]c4=O)C[C@@H]3OP(O)(=S)OC[C@H]3O[C@@H](n4ccc(N)nc4=O)[C@H](O)[C@@H]3OP(O)(=S)OC[C@H]3O[C@@H](n4ccc(N)nc4=O)[C@H](O)[C@@H]3OP(O)(=S)OC[C@H]3O[C@@H](n4cc(C)c(=O)[nH]c4=O)C[C@@H]3OP(O)(=S)OC[C@H]3O[C@@H](n4cc(C)c(=O)[nH]c4=O)C[C@@H]3OP(O)(=S)OC[C@H]3O[C@@H](n4cc(C)c(=O)[nH]c4=O)C[C@@H]3OP(O)(=S)OC[C@H]3O[C@@H](n4cnc5c(=O)[nH]c(N)nc54)[C@H](O)[C@@H]3OP(O)(=S)OC[C@H]3O[C@@H](n4ccc(N)nc4=O)[C@H](O)[C@@H]3O)[C@@H](COP(O)(=S)O[C@H]3[C@@H](O)[C@H](n4ccc(N)nc4=O)O[C@@H]3COP(O)(=S)O[C@H]3C[C@H](n4cc(C)c(=O)[nH]c4=O)O[C@@H]3COP(O)(=S)O[C@H]3[C@@H](O)[C@H](n4cnc5c(=O)[nH]c(N)nc54)O[C@@H]3COP(O)(=S)O[C@H]3[C@@H](O)[C@H](n4cnc5c(=O)[nH]c(N)nc54)O[C@@H]3COP(O)(=S)O[C@H]3[C@@H](O)[C@H](n4cnc5c(N)ncnc54)O[C@@H]3COP(O)(=S)OCCCC(=O)N[C@H](CCCCNC(=N)N)C(=O)N[C@@H](CCCCNC(=N)N)C(=O)N[C@H](CCCCNC(=N)N)C(=O)N[C@@H](CCCCNC(=N)N)C(=O)NCCCCCCO)O2)c(=O)[nH]c1=O (stereo not given in full),57%,–
28%,Cc1cn([C@H]2C[C@H](OP(O)(=S)OC[C@H]3O[C@@H](n4cc(C)c(=O)[nH]c4=O)C[C@@H]3OP(O)(=S)OC[C@H]3O[C@@H](n4cnc5c(=O)[nH]c(N)nc54)[C@H](O)[C@@H]3OP(O)(=S)OC[C@H]3O[C@@H](n4cc(C)c(=O)[nH]c4=O)C[C@@H]3OP(O)(=S)OC[C@H]3O[C@@H](n4cc(C)c(=O)[nH]c4=O)C[C@@H]3OP(O)(=S)OC[C@H]3O[C@@H](n4cc(C)c(=O)[nH]c4=O)C[C@@H]3OP(O)(=S)OC[C@H]3O[C@@H](n4ccc(N)nc4=O)[C@H](O)[C@@H]3OP(O)(=S)OC[C@H]3O[C@@H](n4ccc(N)nc4=O)[C@H](O)[C@@H]3OP(O)(=S)OC[C@H]3O[C@@H](n4cc(C)c(=O)[nH]c4=O)C[C@@H]3OP(O)(=S)OC[C@H]3O[C@@H](n4cc(C)c(=O)[nH]c4=O)C[C@@H]3OP(O)(=S)OC[C@H]3O[C@@H](n4cc(C)c(=O)[nH]c4=O)C[C@@H]3OP(O)(=S)OC[C@H]3O[C@@H](n4cnc5c(=O)[nH]c(N)nc54)[C@H](O)[C@@H]3OP(O)(=S)OC[C@H]3O[C@@H](n4ccc(N)nc4=O)[C@H](O)[C@@H]3O)[C@@H](COP(O)(=S)O[C@H]3[C@@H](O)[C@H](n4ccc(N)nc4=O)O[C@@H]3COP(O)(=S)O[C@H]3C[C@H](n4cc(C)c(=O)[nH]c4=O)O[C@@H]3COP(O)(=S)O[C@H]3[C@@H](O)[C@H](n4cnc5c(=O)[nH]c(N)nc54)O[C@@H]3COP(O)(=S)O[C@H]3[C@@H](O)[C@H](n4cnc5c(=O)[nH]c(N)nc54)O[C@@H]3COP(O)(=S)O[C@H]3[C@@H](O)[C@H](n4cnc5c(N)ncnc54)O[C@@H]3COP(O)(=S)OCCCC(=O)N[C@H](CCCCNC(=N)N)C(=O)N[C@@H](CCCCNC(N)N)C(=O)N[C@H](CCCCNC(=N)N)C(=O)N[C@@H](CCCCNC(=N)N)C(=O)N[C@H](CCCCNC(=N)N)C(=O)N[C@@H](CCCCNC(=N)N)C(=O)N[C@H](CCCCNC(=N)N)C(=O)N[C@@H](CCCCNC(=N)N)C(=O)NCCCCCCO)O2)c(=O)[nH]c1=O (stereo not given in full),66%,28%
